From ChEMBL document CHEMBL1137681, “Design, synthesis and characterization of N9/N7-substituted 6-aminopurines as VEGF-R and EGF-R inhibitors” (Eur J Med Chem, 2009)
pIC50: −log10 of the molar value. Activity calls are given as the source filed them. No cut-off for these calls is given here.

Columns and labels:
[1] = biological target: Aurora kinase B (Homo sapiens, UniProt Q96GD4); experiment: Inhibition of Aurora B
Procedure, shortened: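 Buffer was HEPES-NaOH pH 7.5 with MgCl2, MnCl2, vanadate, DTT, PEG20000 and 1% DMSO. Run 80 min at 30 °C, quenched with 2% H3PO4, NaCl-washed, then scintillation-counted. IC50 fitted from 10 concentrations tested once each.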

[2] = tested on: Serine/threonine-protein kinase B-raf (Homo sapiens), P15056 [V600E]; experiment: Inhibition of BRAF V600E mutant
[3] = biological target: Cyclin-dependent kinase 4/cyclin D1 (Homo sapiens) (UniProt P11802+P24385); experiment: Inhibition of CDK4/Cyclin D1 up to 100 uM; type: protein-complex assay
Procedure, shortened: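 Buffer: HEPES-NaOH pH 7.5, Mg2+/Mn2+, vanadate, DTT, PEG20000, 1% DMSO. Incubated 80 min at 30 °C, stopped with 2% H3PO4, washed with 0.9% NaCl, and counted by scintillation. IC50 from 10 concentrations, singlicate.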

[4] = biological target: Mitogen-activated protein kinase kinase kinase 8 (Homo sapiens) (UniProt P41279); experiment: Inhibition of COT
[5] = biological target: T1, Ephrin type-B receptor 4 (Homo sapiens) (UniProt P54760); experiment: Inhibition of EPHB4 up to 100 uM
T1 sequence (whole entry): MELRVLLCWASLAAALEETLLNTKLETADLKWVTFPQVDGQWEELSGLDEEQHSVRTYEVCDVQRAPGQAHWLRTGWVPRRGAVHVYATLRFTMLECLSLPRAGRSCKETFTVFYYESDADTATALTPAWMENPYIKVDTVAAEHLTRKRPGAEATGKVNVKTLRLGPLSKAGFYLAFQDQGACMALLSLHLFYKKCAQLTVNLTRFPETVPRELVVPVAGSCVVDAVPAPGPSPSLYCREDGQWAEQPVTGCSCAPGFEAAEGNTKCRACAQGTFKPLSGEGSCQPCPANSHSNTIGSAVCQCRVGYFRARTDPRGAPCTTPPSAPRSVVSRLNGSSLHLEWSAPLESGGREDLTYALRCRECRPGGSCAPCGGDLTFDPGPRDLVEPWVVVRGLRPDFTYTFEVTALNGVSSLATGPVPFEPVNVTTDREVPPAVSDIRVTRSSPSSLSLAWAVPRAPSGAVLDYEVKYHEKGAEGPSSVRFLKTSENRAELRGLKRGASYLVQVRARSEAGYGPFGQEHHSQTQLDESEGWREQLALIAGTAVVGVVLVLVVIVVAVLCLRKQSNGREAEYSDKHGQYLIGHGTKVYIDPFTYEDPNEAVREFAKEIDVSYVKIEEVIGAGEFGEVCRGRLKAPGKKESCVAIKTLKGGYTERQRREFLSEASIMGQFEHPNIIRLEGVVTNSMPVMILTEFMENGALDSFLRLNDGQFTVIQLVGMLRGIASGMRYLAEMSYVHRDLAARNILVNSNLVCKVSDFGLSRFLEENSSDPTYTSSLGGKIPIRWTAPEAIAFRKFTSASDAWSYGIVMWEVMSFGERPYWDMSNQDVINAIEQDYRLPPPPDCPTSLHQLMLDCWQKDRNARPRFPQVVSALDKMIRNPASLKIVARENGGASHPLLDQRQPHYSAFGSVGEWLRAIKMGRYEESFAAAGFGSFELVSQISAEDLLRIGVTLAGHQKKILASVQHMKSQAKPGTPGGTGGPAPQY
Procedure, shortened: (§1)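 Buffer: HEPES-NaOH pH 7.5, Mg2+/Mn2+, vanadate, DTT, PEG20000, 1% DMSO. Incubated 30 °C for 80 min, stopped with 2% H3PO4, washed, and scintillation-counted. IC50 from 10 concentrations in singlicate.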

[6] = biological target: Insulin-like growth factor 1 receptor (Homo sapiens) (UniProt P08069); experiment: Inhibition of IGF1R up to 100 uM; procedure, shortened: as §1
[7] = biological target: Vascular endothelial growth factor receptor 2 (Homo sapiens, UniProt P35968); experiment: Inhibition of VEGFR2
[8] = biological target: Receptor-type tyrosine-protein kinase FLT3 (Homo sapiens) (UniProt P36888); experiment: Inhibition of FLT3 up to 100 uM
[9] = biological target: Hepatocyte growth factor receptor (Homo sapiens) (UniProt P08581); experiment: Inhibition of MET up to 100 uM
[10] = biological target: Platelet-derived growth factor receptor beta (Homo sapiens) (UniProt P09619); experiment: Inhibition of PDGFRbeta up to 100 uM
[11] = biological target: T2, Serine/threonine-protein kinase PLK4 (Homo sapiens) (UniProt O00444); experiment: Inhibition of SAK up to 100 uM
T2 sequence (whole entry): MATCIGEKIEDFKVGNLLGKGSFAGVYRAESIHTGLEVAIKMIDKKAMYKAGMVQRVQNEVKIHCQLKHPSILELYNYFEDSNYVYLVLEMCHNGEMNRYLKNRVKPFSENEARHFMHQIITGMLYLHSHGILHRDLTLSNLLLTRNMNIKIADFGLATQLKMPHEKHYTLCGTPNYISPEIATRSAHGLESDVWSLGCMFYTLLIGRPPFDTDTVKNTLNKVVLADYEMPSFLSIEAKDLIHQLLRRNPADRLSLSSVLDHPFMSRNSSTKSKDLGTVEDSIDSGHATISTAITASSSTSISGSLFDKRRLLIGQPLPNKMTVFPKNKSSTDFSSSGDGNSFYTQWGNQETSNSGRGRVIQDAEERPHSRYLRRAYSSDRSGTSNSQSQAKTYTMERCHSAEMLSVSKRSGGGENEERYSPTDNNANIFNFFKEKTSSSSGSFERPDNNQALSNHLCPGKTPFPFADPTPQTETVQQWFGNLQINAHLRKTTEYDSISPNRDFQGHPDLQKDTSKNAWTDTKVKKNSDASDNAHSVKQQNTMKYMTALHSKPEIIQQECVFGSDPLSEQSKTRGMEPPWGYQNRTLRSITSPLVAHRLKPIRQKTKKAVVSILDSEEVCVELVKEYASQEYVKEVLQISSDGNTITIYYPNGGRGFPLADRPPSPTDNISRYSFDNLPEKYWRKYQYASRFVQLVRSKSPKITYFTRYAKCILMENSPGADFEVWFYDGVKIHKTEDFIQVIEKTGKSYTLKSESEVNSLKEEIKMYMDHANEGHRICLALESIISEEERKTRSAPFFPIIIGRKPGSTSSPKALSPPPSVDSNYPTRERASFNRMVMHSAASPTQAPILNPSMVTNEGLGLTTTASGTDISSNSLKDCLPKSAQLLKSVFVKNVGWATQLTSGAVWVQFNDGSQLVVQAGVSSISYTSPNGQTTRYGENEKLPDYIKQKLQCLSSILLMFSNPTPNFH

[12] = biological target: Epidermal growth factor receptor (Homo sapiens, UniProt P00533); experiment: Inhibition of EGFR
[13] = biological target: Vascular endothelial growth factor receptor 3 (Homo sapiens, UniProt P35916); experiment: Inhibition of VEGFR3

Mitogen-activated protein kinase kinase kinase 8 (Homo sapiens), sequence (P41279 whole entry): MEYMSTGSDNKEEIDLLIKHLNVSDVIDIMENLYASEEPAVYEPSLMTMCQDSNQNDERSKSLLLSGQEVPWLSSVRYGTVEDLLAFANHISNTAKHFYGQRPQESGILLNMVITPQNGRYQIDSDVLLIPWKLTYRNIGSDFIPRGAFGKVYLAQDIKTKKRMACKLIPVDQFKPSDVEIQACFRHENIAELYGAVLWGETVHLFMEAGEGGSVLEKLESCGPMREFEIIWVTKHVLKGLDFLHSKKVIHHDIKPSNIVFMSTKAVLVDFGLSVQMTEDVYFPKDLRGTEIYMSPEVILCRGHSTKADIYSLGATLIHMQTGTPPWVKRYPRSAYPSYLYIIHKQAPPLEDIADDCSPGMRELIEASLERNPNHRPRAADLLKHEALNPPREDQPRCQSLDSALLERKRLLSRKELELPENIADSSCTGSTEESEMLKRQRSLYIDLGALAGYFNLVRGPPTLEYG
Serine/threonine-protein kinase B-raf (Homo sapiens), P15056 [V600E], sequence (P15056 whole entry V600E): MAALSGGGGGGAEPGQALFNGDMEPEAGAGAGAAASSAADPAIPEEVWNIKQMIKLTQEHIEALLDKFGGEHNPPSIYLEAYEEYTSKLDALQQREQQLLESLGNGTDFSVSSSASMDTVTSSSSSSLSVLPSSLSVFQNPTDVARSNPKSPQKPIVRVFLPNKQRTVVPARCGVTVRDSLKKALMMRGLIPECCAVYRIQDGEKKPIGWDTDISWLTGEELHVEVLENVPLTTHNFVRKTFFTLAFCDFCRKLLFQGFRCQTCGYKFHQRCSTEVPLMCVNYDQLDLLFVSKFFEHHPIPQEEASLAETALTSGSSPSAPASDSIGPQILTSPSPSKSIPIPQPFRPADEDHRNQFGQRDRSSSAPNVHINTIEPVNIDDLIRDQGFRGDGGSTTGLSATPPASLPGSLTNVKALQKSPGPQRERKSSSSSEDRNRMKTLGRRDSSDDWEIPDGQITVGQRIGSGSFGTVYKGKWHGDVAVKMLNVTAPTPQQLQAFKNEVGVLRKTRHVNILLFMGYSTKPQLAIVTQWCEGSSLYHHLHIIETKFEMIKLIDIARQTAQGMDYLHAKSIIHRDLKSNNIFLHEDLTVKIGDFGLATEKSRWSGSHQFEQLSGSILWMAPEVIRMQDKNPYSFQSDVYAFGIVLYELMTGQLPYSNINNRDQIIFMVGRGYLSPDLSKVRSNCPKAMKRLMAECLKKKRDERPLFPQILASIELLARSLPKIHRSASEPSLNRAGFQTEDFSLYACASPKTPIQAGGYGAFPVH
Vascular endothelial growth factor receptor 2, sequence (P35968 whole entry): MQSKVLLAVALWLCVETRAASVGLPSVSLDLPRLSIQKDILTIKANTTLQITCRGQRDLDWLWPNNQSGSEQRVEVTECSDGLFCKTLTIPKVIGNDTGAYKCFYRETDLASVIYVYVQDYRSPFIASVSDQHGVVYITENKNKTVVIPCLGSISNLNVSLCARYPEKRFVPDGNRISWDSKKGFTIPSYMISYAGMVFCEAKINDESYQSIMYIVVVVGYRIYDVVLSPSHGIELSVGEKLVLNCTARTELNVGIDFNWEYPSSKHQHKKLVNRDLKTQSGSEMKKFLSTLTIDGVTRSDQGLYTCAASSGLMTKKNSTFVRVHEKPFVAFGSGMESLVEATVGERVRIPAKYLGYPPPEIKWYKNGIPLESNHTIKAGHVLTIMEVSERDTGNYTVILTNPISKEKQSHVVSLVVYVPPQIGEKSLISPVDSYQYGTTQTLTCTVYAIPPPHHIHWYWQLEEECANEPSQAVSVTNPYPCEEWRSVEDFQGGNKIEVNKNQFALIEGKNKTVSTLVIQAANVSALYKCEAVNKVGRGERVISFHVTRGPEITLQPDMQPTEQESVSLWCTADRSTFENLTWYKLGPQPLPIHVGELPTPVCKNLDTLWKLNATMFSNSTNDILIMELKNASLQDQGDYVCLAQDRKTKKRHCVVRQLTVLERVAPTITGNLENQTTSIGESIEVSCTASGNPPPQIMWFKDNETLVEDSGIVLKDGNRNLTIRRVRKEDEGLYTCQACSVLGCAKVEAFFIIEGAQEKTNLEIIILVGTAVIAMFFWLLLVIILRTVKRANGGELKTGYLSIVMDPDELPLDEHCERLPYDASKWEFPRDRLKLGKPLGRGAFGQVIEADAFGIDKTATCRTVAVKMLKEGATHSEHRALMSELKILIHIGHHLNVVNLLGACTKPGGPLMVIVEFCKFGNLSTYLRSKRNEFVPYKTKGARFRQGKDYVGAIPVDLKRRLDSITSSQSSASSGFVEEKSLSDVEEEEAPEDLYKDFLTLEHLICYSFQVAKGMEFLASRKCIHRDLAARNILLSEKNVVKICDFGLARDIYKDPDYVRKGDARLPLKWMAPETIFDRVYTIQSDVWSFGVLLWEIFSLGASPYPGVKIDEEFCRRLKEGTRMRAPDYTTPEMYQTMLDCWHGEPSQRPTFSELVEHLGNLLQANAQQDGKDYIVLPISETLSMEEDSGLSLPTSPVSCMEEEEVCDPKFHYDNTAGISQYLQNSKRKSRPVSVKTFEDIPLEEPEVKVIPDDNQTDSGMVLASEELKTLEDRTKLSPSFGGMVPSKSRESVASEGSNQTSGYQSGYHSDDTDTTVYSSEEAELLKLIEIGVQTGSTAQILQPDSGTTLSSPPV
Platelet-derived growth factor receptor beta (Homo sapiens), sequence (P09619 whole entry): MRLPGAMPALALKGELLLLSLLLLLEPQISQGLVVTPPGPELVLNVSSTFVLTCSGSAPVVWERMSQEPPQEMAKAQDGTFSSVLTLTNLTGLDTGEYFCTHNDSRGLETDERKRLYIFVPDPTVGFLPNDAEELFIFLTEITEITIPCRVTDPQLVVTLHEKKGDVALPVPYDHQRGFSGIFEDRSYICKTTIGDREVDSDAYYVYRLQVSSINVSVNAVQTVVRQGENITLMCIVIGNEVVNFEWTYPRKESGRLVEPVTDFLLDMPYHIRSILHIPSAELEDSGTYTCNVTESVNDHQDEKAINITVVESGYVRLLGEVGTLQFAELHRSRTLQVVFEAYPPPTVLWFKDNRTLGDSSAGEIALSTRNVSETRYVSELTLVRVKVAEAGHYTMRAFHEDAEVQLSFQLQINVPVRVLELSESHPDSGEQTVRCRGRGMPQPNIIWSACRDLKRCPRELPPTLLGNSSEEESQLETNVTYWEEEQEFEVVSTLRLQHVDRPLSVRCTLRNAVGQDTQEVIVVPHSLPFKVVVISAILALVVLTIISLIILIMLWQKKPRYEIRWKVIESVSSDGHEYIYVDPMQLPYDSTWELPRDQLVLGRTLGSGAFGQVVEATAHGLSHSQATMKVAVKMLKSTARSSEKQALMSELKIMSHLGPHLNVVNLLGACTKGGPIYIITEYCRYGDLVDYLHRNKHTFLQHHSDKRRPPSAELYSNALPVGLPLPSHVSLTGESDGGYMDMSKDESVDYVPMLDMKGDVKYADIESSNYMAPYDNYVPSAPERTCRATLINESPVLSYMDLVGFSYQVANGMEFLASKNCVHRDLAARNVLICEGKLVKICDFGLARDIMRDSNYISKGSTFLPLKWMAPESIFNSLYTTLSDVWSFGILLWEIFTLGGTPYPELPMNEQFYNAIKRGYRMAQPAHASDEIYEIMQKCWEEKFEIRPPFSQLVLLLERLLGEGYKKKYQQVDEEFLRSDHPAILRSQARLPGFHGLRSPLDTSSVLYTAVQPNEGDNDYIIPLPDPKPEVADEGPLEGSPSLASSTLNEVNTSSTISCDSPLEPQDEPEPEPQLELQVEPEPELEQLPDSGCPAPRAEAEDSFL
Epidermal growth factor receptor, sequence (P00533 whole entry): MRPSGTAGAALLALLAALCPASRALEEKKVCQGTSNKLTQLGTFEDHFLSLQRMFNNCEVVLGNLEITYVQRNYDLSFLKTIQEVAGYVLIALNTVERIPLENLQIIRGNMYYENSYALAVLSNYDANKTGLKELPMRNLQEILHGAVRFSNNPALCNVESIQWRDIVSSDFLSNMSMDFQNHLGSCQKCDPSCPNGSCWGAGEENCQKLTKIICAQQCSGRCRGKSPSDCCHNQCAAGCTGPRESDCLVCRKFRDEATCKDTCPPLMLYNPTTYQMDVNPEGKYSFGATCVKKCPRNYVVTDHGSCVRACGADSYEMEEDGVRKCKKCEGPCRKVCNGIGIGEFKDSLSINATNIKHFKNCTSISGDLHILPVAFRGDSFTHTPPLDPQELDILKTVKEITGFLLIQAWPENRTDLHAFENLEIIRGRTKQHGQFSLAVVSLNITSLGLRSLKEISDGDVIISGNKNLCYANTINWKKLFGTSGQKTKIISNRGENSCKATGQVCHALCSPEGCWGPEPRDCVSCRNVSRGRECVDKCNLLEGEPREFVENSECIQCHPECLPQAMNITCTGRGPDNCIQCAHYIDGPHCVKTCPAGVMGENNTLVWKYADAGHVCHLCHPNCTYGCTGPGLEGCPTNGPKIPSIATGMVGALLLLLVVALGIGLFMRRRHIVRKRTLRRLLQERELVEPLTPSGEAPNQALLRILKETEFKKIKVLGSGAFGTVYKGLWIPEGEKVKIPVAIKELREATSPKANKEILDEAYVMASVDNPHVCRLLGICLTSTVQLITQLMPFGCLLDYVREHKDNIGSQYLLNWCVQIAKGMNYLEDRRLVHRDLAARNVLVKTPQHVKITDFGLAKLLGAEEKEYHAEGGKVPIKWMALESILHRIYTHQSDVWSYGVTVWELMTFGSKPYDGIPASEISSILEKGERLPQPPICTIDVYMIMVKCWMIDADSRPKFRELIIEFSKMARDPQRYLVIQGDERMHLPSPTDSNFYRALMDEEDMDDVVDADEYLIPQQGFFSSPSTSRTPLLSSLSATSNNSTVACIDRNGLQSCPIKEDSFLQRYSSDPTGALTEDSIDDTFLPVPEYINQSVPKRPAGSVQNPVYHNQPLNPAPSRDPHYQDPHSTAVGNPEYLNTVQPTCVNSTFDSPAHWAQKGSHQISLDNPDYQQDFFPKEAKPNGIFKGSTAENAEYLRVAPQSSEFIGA

Row | SMILES | inhibition [1] | inhibition [2] | inhibition [3] | inhibition [4] | inhibition [5] | inhibition [6] | inhibition [7] | inhibition [8] | inhibition [9] | inhibition [10] | inhibition [11] | pIC50 [12] | inhibition [13] | pIC50 [7] | pIC50 [1] | inhibition [12] | pIC50 [13]
1 | Nc1ncnc2ncn(CC(=O)c3ccccc3)c12 | inactive | inactive | inactive | inactive | inactive | inactive | inactive | inactive | inactive | inactive | inactive |  |  |  |  |  | 
2 | Nc1ncnc2c1ncn2CC(=O)c1ccccn1 | inactive | inactive | inactive | inactive | inactive | inactive | inactive | inactive | inactive | inactive | inactive | 4.05 | inactive |  |  |  | 
3 | COc1ncnc2c1ncn2CC(=O)c1ccccc1 | inactive | inactive | inactive | inactive | inactive | inactive |  | inactive | inactive | inactive | inactive |  |  | 4.60 |  | inactive | 4.35
4 | Nc1ncnc2c1ncn2CC(=O)c1cccnc1 | inactive | inactive | inactive | inactive | inactive | inactive |  | inactive | inactive | inactive | inactive | 4.03 | inactive | 4.24 |  |  | 
5 | COc1ncnc2ncn(CC(=O)c3ccccc3)c12 | inactive | inactive | inactive | inactive | inactive | inactive | inactive | inactive | inactive | inactive | inactive |  | inactive |  |  | inactive | 

Results, then the compound that gave them:

Row | inhibition [1] | inhibition [2] | inhibition [3] | inhibition [4] | inhibition [5] | inhibition [6] | inhibition [7] | inhibition [8] | inhibition [9] | inhibition [10] | inhibition [11] | pIC50 [12] | inhibition [13] | pIC50 [7] | pIC50 [1] | inhibition [12] | pIC50 [13] | SMILES
6 | inactive | inactive | inactive | inactive | inactive | inactive |  | inactive | inactive | inactive | inactive |  | inactive | 4.52 |  |  |  | Nc1ncnc2ncn(CC(=O)c3c[nH]c4ccccc34)c12
7 |  |  | inactive | inactive | inactive | inactive |  | inactive | inactive | inactive | inactive | 4.46 | inactive | 4.09 | 4.16 |  |  | Nc1ncnc2c1ncn2CC(=O)c1c[nH]c2ccccc12
8 | inactive | inactive | inactive | inactive | inactive | inactive |  | inactive | inactive | inactive | inactive | 4.12 | inactive |  |  |  |  | Nc1ncnc2c1ncn2CC(=O)c1ccccc1
9 | inactive | inactive | inactive | inactive | inactive | inactive | inactive | inactive | inactive | inactive | inactive |  | inactive |  |  | inactive |  | CN(C)c1ncnc2c1ncn2CC(=O)c1c[nH]c2ccccc12
